Columns and labels:
[1] = target: T1, Methylcytosine dioxygenase TET1 (Homo sapiens, UniProt Q8NFU7); test: (§1) Inhibition of N-terminal 3xFlag-tagged recombinant human TET1 catalytic domain (E1418 to V2136 residues) expressed in baculovirus infected Sf9 cells using 5-methylcytosine as substrate preincubated for 10 mins followed by substrate and DNA-cofactor addition measured after 30 mins by Alphascreen assay; settings: read-out: pIC50 (converted)
Method in brief: (§2)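 TET1 catalytic domain (E1418–V2136, Sf9 baculovirus) at 2 nM was preincubated 10 min with inhibitor (1% DMSO) in HEPES 50 mM pH 7.3, 150 mM NaCl, 0.1% BSA, 0.01% Tween-20. Reaction was started with ascorbate 200 µM, Fe(II) 20 µM, 2OG 20 µM and 5mC ssDNA 10 nM, run 30 min, then EDTA-quenched. Anti-5hmC antibody with AlphaScreen beads, 45–60 min, luminescence read. Three independent replicates.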

[2] = target: T2, Methylcytosine dioxygenase TET2 (Homo sapiens, UniProt Q6N021); test: (§3) Inhibition of N-terminal His-tagged recombinant human TET2 catalytic domain LCIdel mutant (D1129 to G1936 residues with Y1481 to N1843 replaced by 3 x GGGGS linker) expressed in Escherichia coli BL21 (DE3) using 5-methylcytosine as substrate preincubated for 10 mins followed by substrate and DNA-cofactor addition measured after 10 mins by Alphascreen assay
[3] = target: T3, Methylcytosine dioxygenase TET3 (Homo sapiens, UniProt O43151); test: (§4) Inhibition of recombinant human TET3 catalytic domain (E824 to I1795 residues) expressed in baculovirus infected Sf9 cells using 5-methylcytosine as substrate preincubated for 10 mins followed by substrate and DNA-cofactor addition measured after 10 mins by Alphascreen assay; settings: read-out: pIC50 (converted)
[4] = target: T3, Methylcytosine dioxygenase TET3; test: as §4, with “as substrate assessed as change in pIC50 preincubated for” for “as substrate preincubated for”; settings: time 20.0 min
[5] = target: T1, Methylcytosine dioxygenase TET1; test: as §1, with “as substrate assessed as change in pIC50 preincubated for” for “as substrate preincubated for”; settings: time 40.0 min; method in brief: as §2
[6] = test system: Methylcytosine dioxygenase TET2 (Homo sapiens), Q6N021 [UNDEFINED MUTATION]; settings: time 20.0 min
[7] = target: T2, Methylcytosine dioxygenase TET2; test: as §3, with “after 12” for “after 10”, “by SPE-MS analysis” for “by Alphascreen assay”
[8] = target: Methylcytosine dioxygenase TET1 (Mus musculus, UniProt Q3URK3); test: Inhibition of recombinant mouse TET1 catalytic domain (E1367 to V2039 residues) expressed in baculovirus expression system using 5-methylcytosine as substrate preincubated for 10 mins followed by substrate and DNA-cofactor addition measured after 9 mins by Alphascreen assay
Method in brief: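 Murine Tet1 catalytic domain (E1367–V2039, High Five baculovirus) at 2 nM was preincubated 10 min with inhibitor (1% DMSO) in HEPES 50 mM pH 7.3, NaCl 150 mM, BSA 0.1%, Tween-20 0.01%. Ascorbate 200 µM, Fe(II) 20 µM, 2OG 20 µM and 5mC ssDNA 10 nM were added; reaction ran 9 min, then EDTA-quenched. AlphaScreen anti-5hmC detection by luminescence.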

T3 sequence (O43151 whole entry, the tested form may be a part): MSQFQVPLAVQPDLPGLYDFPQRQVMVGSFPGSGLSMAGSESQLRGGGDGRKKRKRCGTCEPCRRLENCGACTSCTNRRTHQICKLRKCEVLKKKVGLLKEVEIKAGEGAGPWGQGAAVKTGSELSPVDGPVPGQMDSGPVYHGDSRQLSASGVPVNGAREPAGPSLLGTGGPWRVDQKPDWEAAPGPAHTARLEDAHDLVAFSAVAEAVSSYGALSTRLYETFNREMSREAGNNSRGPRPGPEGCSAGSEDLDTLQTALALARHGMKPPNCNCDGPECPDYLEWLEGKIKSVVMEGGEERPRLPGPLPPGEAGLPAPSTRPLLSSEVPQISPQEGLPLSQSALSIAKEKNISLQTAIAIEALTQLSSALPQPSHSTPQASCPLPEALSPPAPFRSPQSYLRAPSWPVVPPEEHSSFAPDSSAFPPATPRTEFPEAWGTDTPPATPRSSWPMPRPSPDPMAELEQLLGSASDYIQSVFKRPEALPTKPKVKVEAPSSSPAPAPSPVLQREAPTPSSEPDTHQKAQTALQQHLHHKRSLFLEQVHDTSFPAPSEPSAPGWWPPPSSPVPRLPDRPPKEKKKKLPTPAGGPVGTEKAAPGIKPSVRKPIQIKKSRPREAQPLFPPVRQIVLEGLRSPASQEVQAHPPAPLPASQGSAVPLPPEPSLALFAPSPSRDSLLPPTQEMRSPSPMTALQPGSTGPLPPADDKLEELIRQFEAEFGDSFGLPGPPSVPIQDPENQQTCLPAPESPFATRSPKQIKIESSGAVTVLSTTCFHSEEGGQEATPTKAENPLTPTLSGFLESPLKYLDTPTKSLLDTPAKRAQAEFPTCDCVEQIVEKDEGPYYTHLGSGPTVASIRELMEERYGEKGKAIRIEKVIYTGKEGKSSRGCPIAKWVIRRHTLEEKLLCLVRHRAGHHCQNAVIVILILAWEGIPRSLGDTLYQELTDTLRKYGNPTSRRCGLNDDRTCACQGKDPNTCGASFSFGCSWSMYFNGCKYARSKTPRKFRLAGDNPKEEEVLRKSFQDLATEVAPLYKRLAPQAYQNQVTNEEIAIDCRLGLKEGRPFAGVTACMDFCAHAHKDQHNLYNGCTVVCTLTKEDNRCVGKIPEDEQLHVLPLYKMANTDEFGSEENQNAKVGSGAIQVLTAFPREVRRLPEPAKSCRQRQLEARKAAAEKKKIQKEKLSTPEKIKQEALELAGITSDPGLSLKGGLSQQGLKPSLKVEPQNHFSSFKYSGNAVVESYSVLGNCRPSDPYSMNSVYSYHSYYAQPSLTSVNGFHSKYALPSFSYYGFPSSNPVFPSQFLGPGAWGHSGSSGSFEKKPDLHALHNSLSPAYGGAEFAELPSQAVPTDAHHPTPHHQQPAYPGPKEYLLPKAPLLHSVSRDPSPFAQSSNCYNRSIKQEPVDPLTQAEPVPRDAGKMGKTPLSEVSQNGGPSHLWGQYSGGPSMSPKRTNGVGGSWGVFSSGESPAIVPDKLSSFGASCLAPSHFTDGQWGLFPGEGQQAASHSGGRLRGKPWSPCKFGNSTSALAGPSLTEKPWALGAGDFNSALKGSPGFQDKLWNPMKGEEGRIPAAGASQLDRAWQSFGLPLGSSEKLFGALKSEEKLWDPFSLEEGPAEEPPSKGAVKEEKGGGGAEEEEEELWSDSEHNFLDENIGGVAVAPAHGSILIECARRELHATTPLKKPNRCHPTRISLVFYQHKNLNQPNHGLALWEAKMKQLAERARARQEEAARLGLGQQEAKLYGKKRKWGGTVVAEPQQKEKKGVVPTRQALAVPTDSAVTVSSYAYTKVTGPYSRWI
Sequence of Methylcytosine dioxygenase TET1 (Mus musculus, UniProt Q3URK3) (Q3URK3 whole entry, the tested form may be a part): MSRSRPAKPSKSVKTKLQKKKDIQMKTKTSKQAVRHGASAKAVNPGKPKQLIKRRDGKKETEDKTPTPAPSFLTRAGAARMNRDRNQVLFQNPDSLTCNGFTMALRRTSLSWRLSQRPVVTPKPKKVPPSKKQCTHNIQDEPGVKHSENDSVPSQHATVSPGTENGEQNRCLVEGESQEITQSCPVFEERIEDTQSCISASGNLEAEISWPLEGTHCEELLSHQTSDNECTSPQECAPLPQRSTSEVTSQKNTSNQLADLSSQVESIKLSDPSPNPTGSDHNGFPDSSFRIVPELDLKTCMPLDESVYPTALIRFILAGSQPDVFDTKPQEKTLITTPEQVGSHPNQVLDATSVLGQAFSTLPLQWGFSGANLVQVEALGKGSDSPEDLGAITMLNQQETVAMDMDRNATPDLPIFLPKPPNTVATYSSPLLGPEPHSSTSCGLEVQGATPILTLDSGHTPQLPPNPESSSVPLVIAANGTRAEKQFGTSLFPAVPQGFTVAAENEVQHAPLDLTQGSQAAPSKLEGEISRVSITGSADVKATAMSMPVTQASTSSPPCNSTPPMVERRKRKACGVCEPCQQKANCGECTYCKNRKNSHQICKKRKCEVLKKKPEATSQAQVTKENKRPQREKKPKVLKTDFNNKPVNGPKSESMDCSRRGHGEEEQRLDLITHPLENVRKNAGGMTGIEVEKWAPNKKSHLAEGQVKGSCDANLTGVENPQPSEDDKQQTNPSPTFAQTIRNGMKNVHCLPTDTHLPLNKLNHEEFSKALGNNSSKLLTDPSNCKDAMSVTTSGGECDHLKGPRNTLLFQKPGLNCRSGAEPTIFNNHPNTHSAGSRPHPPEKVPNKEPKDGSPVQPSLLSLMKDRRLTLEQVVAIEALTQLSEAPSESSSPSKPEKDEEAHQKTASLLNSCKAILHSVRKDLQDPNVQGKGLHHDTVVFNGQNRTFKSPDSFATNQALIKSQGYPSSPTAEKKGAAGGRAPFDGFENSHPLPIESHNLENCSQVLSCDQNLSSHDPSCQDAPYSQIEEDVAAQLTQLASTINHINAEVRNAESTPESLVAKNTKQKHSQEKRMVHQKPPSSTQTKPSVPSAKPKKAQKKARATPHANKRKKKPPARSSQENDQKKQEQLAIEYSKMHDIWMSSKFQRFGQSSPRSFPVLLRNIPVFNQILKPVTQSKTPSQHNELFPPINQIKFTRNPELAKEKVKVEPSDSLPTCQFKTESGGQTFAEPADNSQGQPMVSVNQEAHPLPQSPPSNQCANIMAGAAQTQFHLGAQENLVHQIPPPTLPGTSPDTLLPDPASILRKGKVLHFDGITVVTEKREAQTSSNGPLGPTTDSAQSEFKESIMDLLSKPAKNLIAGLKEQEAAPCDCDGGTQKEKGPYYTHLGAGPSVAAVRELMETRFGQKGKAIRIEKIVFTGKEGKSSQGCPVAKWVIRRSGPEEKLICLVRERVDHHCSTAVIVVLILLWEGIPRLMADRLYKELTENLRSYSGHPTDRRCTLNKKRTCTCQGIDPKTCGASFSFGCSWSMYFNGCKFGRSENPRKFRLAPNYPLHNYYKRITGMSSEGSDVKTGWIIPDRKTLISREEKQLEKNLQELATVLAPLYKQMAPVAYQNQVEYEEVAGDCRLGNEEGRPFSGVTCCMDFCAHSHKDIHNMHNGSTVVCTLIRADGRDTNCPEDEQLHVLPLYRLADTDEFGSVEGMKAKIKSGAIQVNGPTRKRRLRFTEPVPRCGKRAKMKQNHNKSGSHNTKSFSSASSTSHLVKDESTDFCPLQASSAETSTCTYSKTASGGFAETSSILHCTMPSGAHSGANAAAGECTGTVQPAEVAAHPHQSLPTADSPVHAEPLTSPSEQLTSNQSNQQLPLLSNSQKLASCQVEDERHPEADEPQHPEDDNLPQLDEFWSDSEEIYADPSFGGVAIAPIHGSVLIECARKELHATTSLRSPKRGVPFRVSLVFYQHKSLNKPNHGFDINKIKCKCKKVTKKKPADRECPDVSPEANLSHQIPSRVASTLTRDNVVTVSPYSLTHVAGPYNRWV

Compound | IC50 [1] | IC50 [3] | deltapIC50 [4] | deltapIC50 [5] | deltapIC50 [6] | IC50 [8] | pIC50 [2] | pIC50 [7]
CC[C@H](C)[C@@H]1NC(=O)[C@H](CC(C)C)NC(=O)[C@@H](Cc2ccc(O)cc2)NC(=O)CSC[C@@H](C(N)=O)NC(=O)[C@H](CO)NC(=O)[C@H](Cc2c[nH]cn2)NC(=O)[C@H](CCC(=O)O)NC(=O)[C@H](Cc2c[nH]c3ccccc23)NC(=O)[C@H](Cc2c[nH]c3ccccc23)NC(=O)[C@H](C)NC(=O)[C@H](Cc2ccc(O)cc2)NC(=O)[C@H](Cc2ccc(O)cc2)NC(=O)[C@H](C)NC(=O)[C@H](Cc2ccc(O)cc2)NC1=O | 2.88 µM | 5.25 µM | 0 | -0.94 | -0.05 |  | 4.65 | 
CC[C@H](C)[C@@H]1NC(=O)[C@H](CC(C)C)NC(=O)[C@@H](Cc2ccc(O)cc2)NC(=O)CSC[C@@H](C(N)=O)NC(=O)[C@H](CO)NC(=O)[C@H](Cc2c[nH]cn2)NC(=O)[C@H](C)NC(=O)[C@H](Cc2c[nH]c3ccccc23)NC(=O)[C@H](Cc2c[nH]c3ccccc23)NC(=O)[C@H]([C@@H](C)O)NC(=O)[C@H](Cc2ccc(O)cc2)NC(=O)[C@H](Cc2ccc(O)cc2)NC(=O)[C@H](C)NC(=O)[C@H](Cc2ccc(O)cc2)NC1=O | 1.74 µM | > 100 µM | < -1.28 | -0.72 | -0.55 |  | 4.14 | 
CC[C@H](C)[C@@H]1NC(=O)[C@H]([C@@H](C)CC)NC(=O)[C@@H](Cc2c[nH]c3ccccc23)NC(=O)CSC[C@@H](C(N)=O)NC(=O)[C@H](CCCNC(=N)N)NC(=O)[C@H](Cc2c[nH]c3ccccc23)NC(=O)[C@H](Cc2c[nH]c3ccccc23)NC(=O)[C@H]([C@@H](C)O)NC(=O)[C@H](Cc2ccc(O)cc2)NC(=O)[C@H](CC(N)=O)NC(=O)[C@H](Cc2c[nH]cn2)NC(=O)[C@H](Cc2ccc(O)cc2)NC1=O | 0.363 µM | 0.631 µM |  |  | -0.54 | 0.933 µM | 6.08 | 5.54
CC[C@H](C)[C@@H]1NC(=O)[C@@H](Cc2ccc(O)cc2)NC(=O)CSC[C@@H](C(N)=O)NC(=O)[C@H](CCCNC(=N)N)NC(=O)[C@H](Cc2c[nH]c3ccccc23)NC(=O)[C@H](Cc2c[nH]c3ccccc23)NC(=O)[C@H]([C@@H](C)O)NC(=O)[C@H](Cc2ccc(O)cc2)NC(=O)[C@H](Cc2ccc(O)cc2)NC(=O)[C@H](CCCNC(=N)N)NC(=O)[C@H](Cc2ccc(O)cc2)NC(=O)[C@H](C(C)C)NC1=O | 0.269 µM | 1.38 µM |  |  | -0.19 | 1.78 µM | 5.66 | 5.47
CC[C@H](C)[C@@H]1NC(=O)[C@H](Cc2c[nH]c3ccccc23)NC(=O)[C@H](Cc2c[nH]c3ccccc23)NC(=O)[C@H]([C@@H](C)O)NC(=O)[C@H](Cc2ccc(O)cc2)NC(=O)[C@H](CC(N)=O)NC(=O)[C@H](Cc2ccc(O)cc2)NC(=O)[C@H](Cc2ccc(O)cc2)NC(=O)[C@H](CC(C)C)NC(=O)[C@H](CCCCN)NC(=O)[C@@H](Cc2c[nH]c3ccccc23)NC(=O)CSC[C@@H](C(N)=O)NC1=O | 0.603 µM | 0.692 µM |  |  | -0.63 | 1.05 µM | 6.03 | 5.4
CC[C@H](C)[C@@H]1NC(=O)[C@H](CC(C)C)NC(=O)[C@@H](Cc2ccc(O)cc2)NC(=O)CSC[C@@H](C(N)=O)NC(=O)[C@H](CO)NC(=O)[C@H](Cc2c[nH]cn2)NC(=O)[C@H](CCC(=O)O)NC(=O)[C@H](Cc2c[nH]c3ccccc23)NC(=O)[C@H](Cc2c[nH]c3ccccc23)NC(=O)[C@H]([C@@H](C)O)NC(=O)[C@H](Cc2ccc(O)cc2)NC(=O)[C@H](C)NC(=O)[C@H](C)NC(=O)[C@H](Cc2ccc(O)cc2)NC1=O | 1.1 µM | 16.2 µM | -0.48 | -0.52 | -0.07 |  | 4.63 | 
CC[C@H](C)[C@@H]1NC(=O)[C@H](CCC(N)=O)NC(=O)[C@H](Cc2c[nH]cn2)NC(=O)[C@H](Cc2ccc(O)cc2)NC(=O)[C@H]([C@@H](C)O)NC(=O)[C@H](CCCCN)NC(=O)[C@H](C(C)C)NC(=O)[C@H](CCCNC(=N)N)NC(=O)[C@H](Cc2ccc(O)cc2)NC(=O)[C@@H](Cc2ccc(O)cc2)NC(=O)CSC[C@@H](C(N)=O)NC(=O)[C@H](CO)NC(=O)[C@H](C(C)C)NC(=O)[C@H](Cc2ccc(O)cc2)NC(=O)[C@H](C(C)C)NC(=O)[C@H](Cc2ccc(O)cc2)NC(=O)[C@H]([C@@H](C)O)NC1=O | 0.776 µM | 0.501 µM |  |  | -0.34 | 1.35 µM | 5.89 | 5.55
CC[C@H](C)[C@@H]1NC(=O)[C@H](Cc2ccc(O)cc2)NC(=O)[C@H](Cc2ccc(O)cc2)NC(=O)[C@H](C(C)C)NC(=O)[C@@H](Cc2ccc(O)cc2)NC(=O)CSC[C@@H](C(N)=O)NC(=O)[C@H]([C@@H](C)O)NC(=O)[C@H](CCC(=O)O)NC(=O)[C@H](Cc2ccccc2)NC(=O)[C@H](C(C)C)NC(=O)[C@H](C)NC(=O)[C@H](CCCNC(=N)N)NC(=O)[C@H](CS)NC(=O)[C@H](Cc2c[nH]c3ccccc23)NC(=O)[C@H](Cc2c[nH]c3ccccc23)NC(=O)[C@@H]2CCCN2C1=O | 44.7 µM | 31.6 µM |  |  | > 1.44 | 38.9 µM | < 4 | 5.44

Now from value to compound, other results behind:

IC50 [1] | IC50 [3] | deltapIC50 [4] | deltapIC50 [5] | deltapIC50 [6] | IC50 [8] | Compound | pIC50 [2] | pIC50 [7]
0.417 µM | 6.31 µM | -0.08 | -0.1 | -0.02 |  | CC[C@H](C)[C@@H]1NC(=O)[C@H](CC(C)C)NC(=O)[C@@H](Cc2ccc(O)cc2)NC(=O)CSC[C@@H](C(N)=O)NC(=O)[C@H](C)NC(=O)[C@H](Cc2c[nH]cn2)NC(=O)[C@H](CCC(=O)O)NC(=O)[C@H](Cc2c[nH]c3ccccc23)NC(=O)[C@H](Cc2c[nH]c3ccccc23)NC(=O)[C@H]([C@@H](C)O)NC(=O)[C@H](Cc2ccc(O)cc2)NC(=O)[C@H](Cc2ccc(O)cc2)NC(=O)[C@H](C)NC(=O)[C@H](Cc2ccc(O)cc2)NC1=O | 4.68 | 
0.692 µM | 18.2 µM |  |  | 0.2 | 27.5 µM | CC[C@H](C)[C@@H]1NC(=O)[C@H](CO)NC(=O)[C@H](CCCNC(=N)N)NC(=O)[C@H](CC(C)C)NC(=O)[C@H](Cc2c[nH]cn2)NC(=O)[C@H](CC(C)C)NC(=O)[C@@H]2CCCN2C(=O)[C@H]([C@@H](C)CC)NC(=O)[C@@H](Cc2c[nH]c3ccccc23)NC(=O)CSC[C@@H](C(N)=O)NC(=O)[C@H](CO)NC(=O)[C@H](CCCNC(=N)N)NC(=O)CNC(=O)[C@H](CC(N)=O)NC(=O)[C@H](Cc2ccc(O)cc2)NC(=O)[C@H](C)NC(=O)[C@H](CC(C)C)NC1=O | 4.65 | 4.85
1.35 µM | 6.03 µM |  |  | 0.39 | 8.71 µM | CC[C@H](C)[C@@H]1NC(=O)[C@H](CCC(N)=O)NC(=O)[C@H](Cc2ccc(O)cc2)NC(=O)[C@H](Cc2ccc(O)cc2)NC(=O)[C@H]([C@@H](C)O)NC(=O)[C@H](CCCCN)NC(=O)[C@H](C(C)C)NC(=O)[C@H](CCCNC(=N)N)NC(=O)[C@H](Cc2ccc(O)cc2)NC(=O)[C@@H](Cc2ccc(O)cc2)NC(=O)CSC[C@@H](C(N)=O)NC(=O)[C@H](CO)NC(=O)[C@H](C(C)C)NC(=O)[C@H](Cc2ccc(O)cc2)NC(=O)[C@H](C(C)C)NC(=O)[C@H](Cc2ccc(O)cc2)NC(=O)[C@H]([C@@H](C)O)NC1=O | 5.11 | 5.5
0.794 µM | 3.55 µM |  |  | -0.79 | 4.37 µM | C[C@@H]1NC(=O)[C@H](Cc2c[nH]c3ccccc23)NC(=O)[C@H](Cc2ccc(O)cc2)NC(=O)[C@H](Cc2ccc(O)cc2)NC(=O)[C@H](CCCCN)NC(=O)[C@H](CC(=O)O)NC(=O)[C@H]([C@@H](C)O)NC(=O)[C@@H](Cc2c[nH]c3ccccc23)NC(=O)CSC[C@@H](C(N)=O)NC(=O)[C@H](CO)NC(=O)[C@H](Cc2c[nH]c3ccccc23)NC(=O)[C@H](Cc2c[nH]c3ccccc23)NC(=O)[C@H]([C@@H](C)O)NC(=O)[C@H](Cc2ccc(O)cc2)NC1=O | 5.41 | 4.62
0.468 µM | 2.75 µM |  |  | -0.5 | 3.63 µM | C[C@@H]1NC(=O)[C@H](Cc2ccccc2)NC(=O)[C@H](Cc2ccc(O)cc2)NC(=O)[C@H](Cc2ccc(O)cc2)NC(=O)[C@H](CCCNC(=N)N)NC(=O)[C@@H](Cc2ccc(O)cc2)NC(=O)CSC[C@@H](C(N)=O)NC(=O)[C@H](C)NC(=O)[C@H](Cc2c[nH]c3ccccc23)NC(=O)[C@H](Cc2c[nH]c3ccccc23)NC(=O)[C@H]([C@@H](C)O)NC(=O)[C@H](Cc2ccc(O)cc2)NC1=O | 5.52 | ~ 5

Source: ChEMBL document CHEMBL5523688, “Selective targeting of human TET1 by cyclic peptide inhibitors: Insights from biochemical profiling” (Bioorg Med Chem, 2024)
